# Measured values collected from several papers.
# Protocols differ between the studies behind these lines.
# Target: Serine/threonine-protein kinase PLK1 (PLK1, Homo sapiens, UniProt P53350)
Structure (SMILES),observed,mode,technique,cell line,tested at,measurement,value
CN(c1ncccc1CNc1nc(Nc2ccc3c(c2)CC(=O)N3)ncc1C(F)(F)F)S(C)(=O)=O,enzyme activity,inhibitor,,,1 µM,inhibition,22.1%
Cc1ccc(NC(=O)c2ccc(CN3CCN(C)CC3)cc2)cc1Nc1nc(-c2cccnc2)cs1,cell-free assay,,,,0.5 µM,remaining signal,101%
CN1CC(Oc2cnc(C#N)cc2-c2ccn3nc(NC(=O)C4CC4)cc3c2)C1,enzyme activity,inhibitor,,,1 µM,inhibition,6%
CC(C)(O)[C@H]1CC[C@H](Nc2ccc3ncc(-c4cccc(C(F)(F)F)c4)n3n2)CC1,enzyme activity,inhibitor,,,1 µM,remaining activity,94.4%
CN(C)C1CCN(CC#Cc2nn(C3CCCC3)c3nc(NCc4ccccc4)ncc23)C1 (stereo not shown),enzyme activity,inhibitor,FRET,,1 µM,inhibition,-5%
CC(=O)C1=C(C)N(c2cccc(C(F)(F)F)c2)C(=O)N[C@@H]1c1ccc(C#N)nc1,cell-free assay,,competition with immobilised ligand,,1 µM,remaining binding,100%
FC(F)c1nc2ccccc2n1-c1nc(N2CCOCC2)nc(N2CCOCC2)n1,enzyme activity,inhibitor,,,10 µM,remaining activity,75%
CNCc1ccccc1-c1csc([C@@H](C)Nc2nc(C)nc3cc(OC)c(OC)cc23)c1,cell-free assay,,competition with immobilised ligand,,1 µM,remaining binding,80%
CS(=O)(=O)Nc1cccc(-c2csc(NC(=O)CSc3nc4nccnc4c(=O)n3CCc3ccccc3)n2)c1,enzyme activity,inhibitor,,,10 µM,inhibition,11%
CC(C)(C)C(=O)c1sc(NC2CCCCC2)nc1N,enzyme activity,inhibitor,,,10 µM,remaining activity,93%
CC(C)(C)c1nc2c(s1)c1nc(N)ncc1c1ccc(NS(=O)(=O)c3c(F)cccc3F)c(F)c12,enzyme activity,inhibitor,radiometric,,1 µM,remaining activity,101%
COc1cc(Nc2c(C#N)cnc3cc(OCCCN4CCN(C)CC4)c(OC)cc23)c(Cl)cc1Cl,cell-free assay,,,,0.5 µM,remaining signal,93.8%
CCN(CC)CCNC(=O)c1c(C)[nH]c(/C=C2\C(=O)Nc3ccc(F)cc32)c1C,enzyme activity,inhibitor,,,1 µM,remaining activity,110%
COc1cc(/C=C/C(=O)CC(=O)/C=C/c2ccc(O)c(OC)c2)ccc1O,enzyme activity,inhibitor,,,1 µM,activity vs control,75%
COc1cc2ncnc(Nc3ccc(Oc4ccccc4)cc3C)c2cc1OC,enzyme activity,inhibitor,,,1 µM,inhibition,3%
O=C(Nc1cnn(-c2csc(C(=O)NC3COC3)c2)c1)Nc1c(F)cccc1Cl,enzyme activity,inhibitor,,,5 µM,remaining activity,95.5%
Cc1cc(NC(=O)c2cccc3cc(-c4cccc5[nH]nc(N)c45)ccc23)ccc1F,enzyme activity,inhibitor,,,0.1 µM,activity vs control,92%
Cc1ccc(NC(=O)c2ccc(C)c(C(F)(F)F)c2)cc1C#Cc1nn(C2CCC(O)CC2)c2ncnc(N)c12 (stereo not shown),cell-free assay,,,,10 µM,remaining signal,92%
Cc1ccc(C(=O)NCc2ccsc2)cc1C#Cc1cn(C(C)C)c2ncnc(N)c12,enzyme activity,inhibitor,,,1 µM,activity vs control,105%
CC(C)CC(=O)N1CCc2nc(-c3ccc(Br)cc3)nc(N(C)Cc3ccccc3)c2C1,cell-free assay,,competition with immobilised ligand,,0.1 µM,remaining binding,100%
CCN(CC)CCNC(=O)c1c(C)[nH]c(/C=C2\C(=O)Nc3ccc(F)cc32)c1C,cell-free assay,,,,0.5 µM,remaining signal,96.4%
Cc1cc(NC(=O)c2cccc(S(F)(F)(F)(F)F)c2)cc(-n2ccn3nc(-c4cccnc4)cc23)c1,cell-free assay,,competition with immobilised ligand,,1 µM,remaining binding,95.3%
Nc1nc(NC2CCCCC2)sc1C(=O)c1ccccc1,enzyme activity,inhibitor,,,10 µM,remaining activity,82%
Cc1nc(C2CCN(C(=O)c3ccc(OC(F)(F)F)cc3N)CC2)c2ncc(N3CCN(C)CC3)cc2n1,cell-free assay,,competition with immobilised ligand,,1 µM,remaining binding,79%
Cc1[nH]c(/C=C2\C(=O)Nc3ccc(F)cc32)c(C)c1C(=O)N[C@H]1CCN(C(=O)N(C)C)C1,enzyme activity,inhibitor,,,1 µM,remaining activity,122%
O=C(Nc1cccnn1)N1CC(C/C=C/c2cncc(Oc3ccc(C(F)(F)F)cn3)n2)C1,cell-free assay,,competition with immobilised ligand,,1 µM,remaining binding,87%
O=c1cc(N2CCOCC2)oc2c(-c3ccccc3)cccc12,cell-free assay,,,,0.5 µM,remaining signal,67.1%
CCN(CC)c1ccc(C2=NNC(=O)CC2C)cc1[N+](=O)[O-] (stereo not shown),enzyme activity,inhibitor,,,10 µM,remaining activity,103%
Cn1c(=O)n(-c2ccc(C(C)(C)C#N)cc2)c2c3cc(-c4cnc5ccccc5c4)ccc3ncc21,enzyme activity,inhibitor,,,10 µM,remaining activity,95%
O=C(Nc1ccc(Oc2ccc(F)cc2)cc1)N1CCc2ncccc2[C@H]1c1ccc(F)cc1,cell-free assay,,competition with immobilised ligand,,1 µM,remaining binding,78%
CCN1CCN(Cc2ccc(NC(=O)c3ccc(C)c(Oc4ccnc5[nH]ccc45)c3)cc2C(F)(F)F)CC1,target engagement in cells,inhibitor,chemoproteomics,Huh-7,1 µM,inhibition,-16.2%
FC(F)(F)Oc1cccc(-c2cnc3ccc(-c4ccncc4)nn23)c1,enzyme activity,inhibitor,radiometric,,5 µM,activity vs control,98%
CN(c1ccnc(CNc2nc(Nc3ccc4c(c3)CC(=O)N4)ncc2C(F)(F)F)n1)S(C)(=O)=O,cell-free assay,,competition with immobilised ligand,,1 µM,remaining binding,7.6%
COc1cc(Nc2cnc(C#N)c(O[C@H](C)CN(C)C)n2)ncc1-c1cnn(C)c1,enzyme activity,inhibitor,radiometric,,1 µM,remaining activity,88%
